Data on 6 compounds can be found in PMC9540497 (Clinical Pharmacology and Therapeutics, 2022).

For orientation: AUC(0-inf) means total exposure, with the tail of the curve extrapolated. The term Cmax denotes the peak of the concentration-time curve. As usually defined, the Tmax is the time at which the peak concentration occurs. What is called half-life is the time in which the quantity being followed falls by half. As a reminder, the IC50 is the midpoint of a concentration-inhibition curve. Lower therefore signals higher potency. The inhibition is the percentage by which the read-out fell short of the control.

Series [1] is classed as in vivo, human. The conditions noted are these: for AUC(0-inf) / Cmax / Tmax / half-life: female, human, plasma, oral; for AUC(0-inf): AUC0–inf; for AUC(0-inf) / Cmax: mean (CV%); for Tmax: median (minimum, maximum); for half-life: t 1/2, mean (CV%). The essentials:
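Healthy women received a single oral contraceptive dose (0.03 mg EE, 3 mg DRSP) fed on days 1, 8 and 18, with test compound 600 mg once daily on days 8–23. Blood was drawn predose and at 0.5–120 h postdose. EE and DRSP were measured by validated UHPLC-MS/MS (LLOQ 2.5 pg/mL and 0.5 ng/mL). LS geometric mean ratios (90% CI) of ln Cmax and AUC0–inf came from a mixed model (day fixed, subject random).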

For series [2], the target named is T1, CYP3A4 (Homo sapiens, UniProt P08684). The conditions noted are these: cited from earlier work.
T1 sequence (P08684 whole entry): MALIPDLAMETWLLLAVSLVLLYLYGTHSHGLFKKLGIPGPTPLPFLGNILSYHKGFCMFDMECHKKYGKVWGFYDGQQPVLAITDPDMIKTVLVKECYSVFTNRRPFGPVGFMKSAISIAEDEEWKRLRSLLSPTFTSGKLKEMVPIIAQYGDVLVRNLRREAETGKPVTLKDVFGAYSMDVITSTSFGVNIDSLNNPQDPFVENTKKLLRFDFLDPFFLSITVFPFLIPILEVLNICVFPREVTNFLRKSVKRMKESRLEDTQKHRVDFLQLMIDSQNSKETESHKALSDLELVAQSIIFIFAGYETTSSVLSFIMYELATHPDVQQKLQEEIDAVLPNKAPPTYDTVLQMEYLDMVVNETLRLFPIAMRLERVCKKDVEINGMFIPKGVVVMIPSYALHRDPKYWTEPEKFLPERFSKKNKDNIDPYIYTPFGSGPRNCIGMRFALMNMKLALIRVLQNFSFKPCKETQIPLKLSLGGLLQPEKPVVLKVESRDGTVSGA
A further series in a line: Safety and tolerability. It counts as in vivo, human. Particulars: 600 mg q.d. with oral contraceptive, healthy women. The essentials: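 Throughout the study in healthy women, TEAEs, serious TEAEs and TEAEs leading to discontinuation were monitored, covering oral contraceptive alone and co-administration with test compound 600 mg q.d. Intensity (mild/moderate) and investigator-judged relatedness were recorded. Clinical laboratory parameters, vital signs and ECG were also assessed.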

The target in series [3] is T2, SULT1E1 (Homo sapiens, UniProt P49888).
T2 sequence (P49888 1-294): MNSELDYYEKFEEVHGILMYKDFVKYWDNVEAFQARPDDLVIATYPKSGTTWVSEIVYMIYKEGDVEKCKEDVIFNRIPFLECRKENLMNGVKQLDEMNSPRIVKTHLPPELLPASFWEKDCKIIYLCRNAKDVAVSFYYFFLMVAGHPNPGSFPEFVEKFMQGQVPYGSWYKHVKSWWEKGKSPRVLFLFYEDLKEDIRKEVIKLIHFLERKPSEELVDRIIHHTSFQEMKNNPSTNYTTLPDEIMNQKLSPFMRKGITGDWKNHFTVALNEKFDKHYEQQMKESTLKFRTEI
Description: SULT1E1 in vitro inhibition test. It counts as biochemical. The essentials: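 Recombinant human SULT1E1 expressed in E. coli was incubated with EE 5 nM as substrate. Test compound was tested at 0.8, 2, 8, 20, 80 and 200 µM, with quercetin 0.5 µM as positive control and a DMSO solvent control. Metabolite formation was read by UHPLC-MS/MS peak area, and activity was expressed relative to solvent control (n = 3). IC50 came from a sigmoidal fit; tentative Ki came from Cheng–Prusoff assuming competitive inhibition and substrate concentration equal to Km.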

For series [4], the target named is T2, SULT1E1. The format is in vivo. The conditions noted are these: 600 mg q.d.; day 18 vs day 1; three subjects. The essentials: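 Plasma from three subjects, sampled on day 1 (oral contraceptive alone) and day 18 (with test compound 600 mg q.d.), was split into duplicate aliquots. One aliquot was hydrolysed with purified arylsulfatase and the other with genetically modified β-glucuronidase, in 1 M Tris-HCl pH 8.0 buffer (stock), at 50°C for 1 h. Total EE was measured by LC-MS/MS. EE AUClast with and without hydrolysis was computed by linear-up/log-down trapezoids.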

In series [5] the target is T1, CYP3A4. The conditions noted are these: in vitro studies; cited from earlier work.
The target of another series is T3, UGT1A1 (Homo sapiens, UniProt P22309).
T3 sequence (P22309 26-533): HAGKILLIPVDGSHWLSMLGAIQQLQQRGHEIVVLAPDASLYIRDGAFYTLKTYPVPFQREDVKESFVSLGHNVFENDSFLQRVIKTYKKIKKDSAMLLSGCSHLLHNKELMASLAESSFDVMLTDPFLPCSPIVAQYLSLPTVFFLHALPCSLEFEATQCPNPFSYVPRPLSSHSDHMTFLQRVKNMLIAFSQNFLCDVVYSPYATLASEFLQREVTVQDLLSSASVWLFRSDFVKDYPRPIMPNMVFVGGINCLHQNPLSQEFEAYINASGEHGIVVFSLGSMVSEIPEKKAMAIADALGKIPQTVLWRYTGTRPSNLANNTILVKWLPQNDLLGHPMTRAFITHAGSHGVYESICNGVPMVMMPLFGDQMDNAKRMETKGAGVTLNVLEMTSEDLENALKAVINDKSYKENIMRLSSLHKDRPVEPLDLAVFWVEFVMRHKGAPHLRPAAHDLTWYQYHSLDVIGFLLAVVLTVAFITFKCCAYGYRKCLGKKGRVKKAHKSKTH
It counts as in vivo. Particulars: 600 mg q.d.; day 18 vs day 1; three subjects.

In series [6] the target is T1, CYP3A4. Description: In vitro CYP3A4 inhibition and induction by ziritaxestat and predictions from it. The format is in vitro ADME. Particulars: data on file.
Setting [7] is: OC + ziritaxestat 600 mg q.d. (day 8, SD), n = 14.
Setting [8] is: OC + ziritaxestat 600 mg q.d. (day 18, MD), n = 13.
Where [9] appears, read: day 18 test vs. day 1 reference, ziritaxestat 600 mg q.d.

Where two headings read alike, the source gives them in different places.

On to `C[C@]12CCC(=O)C=C1[C@@H]1C[C@@H]1[C@H]1[C@@H]3[C@@H]4C[C@@H]4[C@@]4(CCC(=O)O4)[C@@]3(C)CC[C@@H]12` [Drospirenone, drospirenone], for which, in series [1] (setting [7]), the total exposure AUC(0-inf) is 686 ng·h/mL, the highest concentration (Cmax) stood at 21.4 ng/mL, the time to peak (Tmax) came to 2.5 h and the half-life is 44.7 h. Besides, in series [1] (setting [8]), the area under the curve AUC(0-inf) stood at 708 ng·h/mL, the Cmax amounted to 22.6 ng/mL, the time of peak concentration (Tmax) is 4 h and the half-life is 43.4 h. In series [1] (OC alone (day 1), n = 15), this compound showed an AUC(0-inf) of 574 ng·h/mL, a peak concentration (Cmax) of 20.7 ng/mL and a half-life of 39 h.
With `CC(C)(C)NC(=O)N[C@H](C(=O)N1C[C@H]2[C@@H]([C@H]1C(=O)NC(CC1CCC1)C(=O)C(N)=O)C2(C)C)C(C)(C)C` (some centres unmarked) [boceprevir], the “increase in DRSP exposure on co-administration” value at CYP3A4 [2] (strong CYP3A4 inhibition) is reported as 100%.
As to `C[C@@H](c1ncncc1F)[C@](O)(Cn1cncn1)c1ccc(F)cc1F` [voriconazole], at CYP3A4 [2] (strong CYP3A4 inhibitor co-administered), the “increase of the systemic exposure of EE on co-administration” value is given as 60%.
As to `C#C[C@]1(O)CC[C@H]2[C@@H]3CCc4cc(O)ccc4[C@H]3CC[C@@]21C` [Ethinyl estradiol, ethinyl estradiol], in series [1] (setting [9]), the “increase of AUC0–inf on co-administration with ziritaxestat” value was 2.4 fold and the “increase of Cmax on co-administration with ziritaxestat” value is on record as 2.8 fold. Also, in series [1] (setting [7]), the total exposure AUC(0-inf) was determined as 2.02 ng·h/mL, the Cmax is 0.122 ng/mL and the half-life was 30.1 h. In addition, the AUC(0-inf) in series [1] (setting [8]) was 2.18 ng·h/mL. In series [1] (OC alone (day 1), n = 15, fed), the area under the curve AUC(0-inf) is 0.967 ng·h/mL. Also, in series [1] (OC alone (day 1), n = 15), the highest level (Cmax) was 0.047 ng/mL and the half-life is 22 h.
Turning to `CCc1nc2c(C)cc(N3CCN(CC(=O)N4CC(O)C4)CC3)cn2c1N(C)c1nc(-c2ccc(F)cc2)c(C#N)s1` [ziritaxestat], the “tolerability (in words)” value in the series “Safety and tolerability” was “generally well tolerated”. Further, the 50% inhibitory concentration (IC50) against SULT1E1 [3] was < 800 nM. Further, the “effect on EE sulfation in vivo (in words)” value on SULT1E1 [4] is reported as “potent inhibitor of sulfation”. Also, the “CYP3A4 induction and inhibition in vitro (in words)” value at CYP3A4 [5] is “weak inducer and inhibitor”. For the same compound, the “effect on EE glucuronidation in vivo (in words)” value on UGT1A1 is “potential weak inhibitory effect”. For the same compound, on CYP3A4 [6], the “mode of CYP3A4 inhibition” value was “competitive and reversible”.
In the case of `O=c1c(O)c(-c2ccc(O)c(O)c2)oc2cc(O)cc(O)c12` [quercetin, Quercetin], the inhibition at 0.5 µM at SULT1E1 [3] (read-out: inhibition of SULT1E1) was determined as 66%.
